According to ChEMBL document CHEMBL1133143, “Calpain inhibitors based on the quiescent affinity label concept: high rates of calpain inactivation with leaving groups derived from N-hydroxy peptide coupling reagents” (Bioorg Med Chem Lett, 2000):
Residues, ends and D or L forms follow the SMILES beside them. *: point of attachment. Cbz = O=C(OCc1ccccc1)*; CH2F = FC*

Columns and labels:
[1] = target: Cathepsin B (Homo sapiens) (UniProt P07858); assay: Second order rate constant for inactivation of human liver cathepsin B was reported
How it was run: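 Human liver cathepsin B inactivation was run by an analogous progress-curve method (substrate plus inhibitor) under published assay conditions. The second-order rate constant came from progress-curve analysis. Inhibitor was added as quickly as possible before measurement because of limited aqueous stability.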

[2] = target: Cathepsin B (Homo sapiens) (UniProt P07858); assay: Ratio of second order rate constant of calpain I to that of cathepsinB
[3] = target: T1, Calpain-1 catalytic subunit (Homo sapiens) (UniProt P07384); assay: Second order rate constant for inactivation of recombinant human Calpain 1 was reported
T1 sequence (whole entry): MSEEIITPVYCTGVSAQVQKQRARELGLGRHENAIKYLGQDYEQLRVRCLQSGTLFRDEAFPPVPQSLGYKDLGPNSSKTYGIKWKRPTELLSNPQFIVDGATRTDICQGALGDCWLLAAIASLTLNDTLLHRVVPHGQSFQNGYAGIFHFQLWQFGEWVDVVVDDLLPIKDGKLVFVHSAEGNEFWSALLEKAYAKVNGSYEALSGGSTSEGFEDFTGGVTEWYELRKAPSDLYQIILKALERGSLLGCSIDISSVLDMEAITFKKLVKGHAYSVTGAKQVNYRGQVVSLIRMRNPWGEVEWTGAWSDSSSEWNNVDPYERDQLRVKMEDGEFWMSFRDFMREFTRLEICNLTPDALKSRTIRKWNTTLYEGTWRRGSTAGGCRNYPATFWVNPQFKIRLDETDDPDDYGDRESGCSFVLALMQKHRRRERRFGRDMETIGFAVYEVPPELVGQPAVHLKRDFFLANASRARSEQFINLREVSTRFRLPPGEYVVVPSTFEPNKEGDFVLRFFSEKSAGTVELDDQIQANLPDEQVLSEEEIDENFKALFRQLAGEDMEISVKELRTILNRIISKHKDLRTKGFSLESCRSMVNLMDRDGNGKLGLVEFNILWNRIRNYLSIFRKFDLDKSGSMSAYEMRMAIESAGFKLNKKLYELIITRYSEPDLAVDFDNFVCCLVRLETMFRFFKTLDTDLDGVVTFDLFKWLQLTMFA
How it was run: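 Started with 5 mM CaCl2 at ambient temperature. Fluorescence (ex 340/em 440 nm) was recorded continuously. kobs came from an exponential fit, and k2 from the kobs-vs-[I] slope with a (1+S/Km) correction.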

[4] = target: T1, Calpain-1 catalytic subunit (Homo sapiens); assay: Percent inhibition of recombinant Calpain 1 after 5 min of incubation with 10 uM compound
How it was run: (§1)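 Single-concentration test: 10 inhibitor, 5 min incubation, then percent inhibition of recombinant human calpain I activity measured by the fluorogenic Suc-Leu-Tyr-MNA assay (ex 340/em 440 nm) in Ca2+-initiated buffer at ambient temperature.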

[5] = target: Cathepsin B (Homo sapiens) (UniProt P07858); assay: Percent inhibition of recombinant calpain I after 5 min of incubation with 10 uM compound; how it was run: as §1

Compound | K obs / 1 [1] | Ratio [2] | K obs / 1 [3] | inhibition [4] | inhibition [5]
CC(C)CC(NC(=O)OCc1ccccc1)C(=O)NC(Cc1ccccc1)C(=O)Cn1nnc2ccccc21 (stereo not given) | – | – | – | 83% | –
CC(C)CC(NC(=O)OCc1ccccc1)C(=O)NC(Cc1ccccc1)C(=O)CON1C(=O)c2ccccc2C1=O (stereo not given) | – | – | – | 32% | –
CC(C)CC(NC(=O)OCc1ccccc1)C(=O)NC(Cc1ccccc1)C(=O)CON1C(=O)CCC1=O (stereo not given) | – | – | 5800 M⁻¹ s⁻¹ | – | –
CC(C)CC(NC(=O)OCc1ccccc1)C(=O)NC(Cc1ccccc1)C(=O)CON1C(=O)C2C3C=CC(C3)C2C1=O (stereo not given) | 6900 M⁻¹ s⁻¹ | 0.14 | 1000 M⁻¹ s⁻¹ | – | –
CC(C)CC(NC(=O)OCc1ccccc1)C(=O)NC(CC(C)C)C(=O)NC(Cc1ccccc1)C(=O)COn1nnc2ccccc21 (stereo not given) | – | – | 524000 M⁻¹ s⁻¹ | – | 32%
CC(C)CC(NC(=O)OCc1ccccc1)C(=O)NC(Cc1ccccc1)C(=O)CF (stereo not drawn) (Cbz-Leu-Phe-CH2F; configuration not given here) | 300 M⁻¹ s⁻¹ | 454 | 136000 M⁻¹ s⁻¹ | – | –

The next lines start with the values.

K obs / 1 [1] | Ratio [2] | K obs / 1 [3] | inhibition [4] | inhibition [5] | Compound
443000 M⁻¹ s⁻¹ | 0.14 | 63000 M⁻¹ s⁻¹ | – | – | CCC(NC(=O)C(CC(C)C)NC(=O)OCc1ccccc1)C(=O)COn1nnc2ccccc21 (stereo not given)
118000 M⁻¹ s⁻¹ | 2.7 | 320000 M⁻¹ s⁻¹ | – | – | CC(C)CC(NC(=O)OCc1ccccc1)C(=O)NC(Cc1ccccc1)C(=O)COn1nnc2ccccc21 (stereo in doubt; 1d)
107000 M⁻¹ s⁻¹ | 1.7 | 184000 M⁻¹ s⁻¹ | – | – | CC(C)CC(NC(=O)OCc1ccccc1)C(=O)NC(Cc1ccccc1)C(=O)COn1nnc2cccnc21 (stereo not given)
